The test system of assay [1] is Human immunodeficiency virus 1. The assay is described as follows: Antiviral activity against HIV1 with reverse transcriptase K103N mutation in MT4 cells after 5 days by MTT method. Type of assay: functional, organism-based. The following applies: Human immunodeficiency virus 1, MT4, 120 h. A digest of the protocol: (§1)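 MT-4 cells from the NIH AIDS Reagent Program were infected with mutant HIV-1 (K103N or Y188L, from the MRC Centralised Facility) in the presence of graded drug concentrations. Mock-infected cells were used for cytotoxicity. Viable cells were counted by MTT colorimetry at day 5 post-infection.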

Assay [2] deals with Human immunodeficiency virus 1. The assay can be described thus: Antiviral activity against HIV1 with reverse transcriptase Y188L mutation in MT4 cells after 5 days by MTT method. The class given is functional, organism-based. Particulars: Human immunodeficiency virus 1, MT4, 120 h. Summed up:
as §1
For orientation: Tetrazolium assays rely on reduction of a dye to a coloured formazan, in cell work by metabolically active cells.

For assay [3], the system named is Human immunodeficiency virus 1. The assay can be described thus: Antiviral activity against HIV1 with reverse transcriptase Y181C mutation in MT4 cells after 5 days by MTT method. Type of assay: functional, organism-based. The following applies: Human immunodeficiency virus 1, MT4, 120 h.
For assay [4], the system named is Human immunodeficiency virus 1 [K103N]. The assay is described as follows: Antiviral activity against HIV1 reverse transcriptase K103N mutant.
For assay [5], the system named is Human immunodeficiency virus 1. The assay can be described thus: Antiviral activity against wild type HIV1 NL4-3 in MT4 cells after 5 days by MTT method. Type of assay: functional, organism-based. The following applies: Human immunodeficiency virus 1, NL4-3, MT4, 120 h. Summed up: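 MT-4 lymphoid cells, infected with HIV-1 or mock-infected (for cytotoxicity), held with a range of drug concentrations; viable cells scored at day 5 post-infection by tetrazolium (MTT) colorimetry.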

Assay [6] addresses Human immunodeficiency virus type 1 reverse transcriptase (Human immunodeficiency virus 1) (UniProt Q72547). The assay can be described thus: Antiviral activity against wild type HIV1 reverse transcriptase.
Assay [7] concerns Human immunodeficiency virus type 1 reverse transcriptase (Human immunodeficiency virus 1), Q72547 [Y181I]. The assay can be described thus: Antiviral activity against HIV1 reverse transcriptase Y181I mutant.

The EC50 is the midpoint of the concentration-response curve. A higher EC50 goes with a need for much substance.

Regarding `Cc1c(Cc2ccc(C#N)cc2)nc(SCc2ccc(C#N)cc2)[nH]c1=O`, the EC50 in assay [1], in assay [2], in assay [3] and in assay [5] was more than 67.2 µM in each case. The ID50 in assay [4], in assay [6] and in assay [7] was more than 20 µM in each case.
On to `COc1ccc(/C=C/CSc2nc(C(C)c3c(Cl)cccc3Cl)c(C)c(=O)[nH]2)cc1` (configuration not stated), for which the EC50 in assay [1] turned out to be 2.47 µM; in assay [2], 1.26 µM; in assay [3] it was 3.6 µM; in assay [5] it was 0.009 µM. The ID50 in assay [4] is more than 20 µM; in assay [6], 0.018 µM; in assay [7], more than 20 µM.
As to `CCc1c(C(C)c2c(F)cccc2F)nc(SC/C=C/c2ccc([N+](=O)[O-])cc2)[nH]c1=O` (configuration not stated), the EC50 in assay [1] was more than 5.75 µM; in assay [2] it was 1.94 µM; in assay [3], more than 5.75 µM; in assay [5], 0.0004 µM. The ID50 in assay [4] was more than 20 µM; in assay [6], 0.009 µM; in assay [7] it was more than 20 µM.
For `CCc1c(Cc2c(F)cccc2F)nc(SCc2ccc(OC)cc2)[nH]c1=O`, the EC50 in assay [1] is 10.3 µM; in assay [2] it was more than 62.2 µM; in assay [3], 1.45 µM; in assay [5] it was 0.012 µM. For the same compound, the ID50 is more than 20 µM in assay [4], 0.03 µM in assay [6] and more than 20 µM in assay [7].
Turning to `Cc1c(Cc2ccc(C#N)cc2)nc(SCC(=O)c2ccccc2)[nH]c1=O`, the half-maximal effective concentration (EC50) in assay [1], in assay [2], in assay [3] and in assay [5] was more than 67.2 µM each time. Moreover, the ID50 in assay [4], in assay [6] and in assay [7] was more than 20 µM throughout.
Regarding `CCc1c(C(C)c2c(F)cccc2F)nc(SC/C=C/c2ccc(C#N)cc2)[nH]c1=O` (configuration not stated), the EC50 was more than 27.2 µM in assay [1], more than 27.2 µM in assay [2], more than 27.2 µM in assay [3] and 0.59 µM in assay [5]. The ID50 in assay [4] was more than 20 µM; in assay [6], 0.048 µM; in assay [7], more than 20 µM.
Regarding `CCCCc1ccc(CSc2nc(Cc3ccc(C#N)cc3)c(C)c(=O)[nH]2)cc1`, the EC50 is more than 79.9 µM in assay [1], more than 79.9 µM in assay [2], more than 79.9 µM in assay [3] and 4.57 µM in assay [5]. Further, the ID50 in assay [4], in assay [6] and in assay [7] was more than 20 µM in each case.
Consider `COc1ccc(CCSc2nc(Cc3c(F)cccc3F)c(C)c(=O)[nH]2)cc1`, for which the EC50 came to 4.13 µM in assay [1], 8.53 µM in assay [2], 6.34 µM in assay [3] and 0.0049 µM in assay [5]. Moreover, the results for the ID50 in assay [4], in assay [6] and in assay [7] were 3.5 µM, 0.029 µM and more than 20 µM, respectively.
Turning to `COc1ccc(/C=C/CSc2nc(Cc3c(Cl)cccc3Cl)c(C)c(=O)[nH]2)cc1`, the EC50 in assay [1] was more than 0.96 µM; in assay [2], more than 0.96 µM; in assay [3], more than 0.96 µM; in assay [5], 0.015 µM. Also, the ID50 was 9 µM in assay [4], 0.007 µM in assay [6] and more than 20 µM in assay [7].
As to `CCOc1ccc(CSc2nc(Cc3c(F)cccc3F)c(C)c(=O)[nH]2)cc1`, the EC50 was more than 62.2 µM in assay [1], more than 62.2 µM in assay [2], 1.19 µM in assay [3] and 0.37 µM in assay [5]. The results for the ID50 in assay [4], in assay [6] and in assay [7] were more than 20 µM, 0.8 µM and more than 20 µM, respectively.
As to `Cc1c(C(C)c2c(Cl)cccc2Cl)nc(SCc2ccc([N+](=O)[O-])cc2)[nH]c1=O` (configuration not stated), the EC50 in assay [1] came out at 6.22 µM; in assay [2], 9.95 µM; in assay [3], 7.15 µM; in assay [5], 0.019 µM. Also, the figures for the ID50 in assay [4], in assay [6] and in assay [7] were more than 20 µM, 0.408 µM and more than 20 µM, respectively.
As for `Cc1c(C(C)c2c(F)cccc2F)nc(SCc2ccc([N+](=O)[O-])cc2)[nH]c1=O` (configuration not stated), the EC50 was 0.66 µM in assay [1], 0.22 µM in assay [2], 0.44 µM in assay [3] and 0.0033 µM in assay [5]. Also, the ID50 was 0.6 µM in assay [4], 0.03 µM in assay [6] and more than 20 µM in assay [7].
For `CCc1c(C(C)c2c(F)cccc2F)nc(SCCOCc2ccc(OC)cc2)[nH]c1=O` (configuration not stated), the EC50 in assay [1] was more than 54.4 µM; in assay [2], more than 54.4 µM; in assay [3], more than 54.4 µM; in assay [5], 3.89 µM. Also, the ID50 was more than 20 µM in assay [4], 0.741 µM in assay [6] and 0.27 µM in assay [7].
Turning to `Cc1c(Cc2ccc(C#N)cc2)nc(SCc2ccc([N+](=O)[O-])cc2)[nH]c1=O`, the EC50 in assay [1], in assay [2], in assay [3] and in assay [5] was more than 26.4 µM each time. In addition, the ID50 in assay [4], in assay [6] and in assay [7] was more than 20 µM throughout.
`CC(=O)Oc1ccc(CSc2nc(Cc3c(Cl)cccc3Cl)c(C)c(=O)[nH]2)cc1`: the EC50 was more than 55.7 µM in assay [1], more than 55.7 µM in assay [2], 8.64 µM in assay [3] and 0.127 µM in assay [5]. The ID50 in assay [4] is more than 20 µM; in assay [6], 0.085 µM; in assay [7] it was more than 20 µM.
Regarding `Cc1c(Cc2c(F)cccc2F)nc(SC/C=C/c2ccc([N+](=O)[O-])cc2)[nH]c1=O`, the EC50 was more than 11.7 µM in assay [1], more than 11.7 µM in assay [2], more than 11.7 µM in assay [3] and 0.26 µM in assay [5]. Moreover, the ID50 was more than 20 µM in assay [4], 11.9 µM in assay [6] and more than 20 µM in assay [7].
With `COc1ccc(CCCSc2nc(C(C)c3c(Cl)cccc3Cl)c(C)c(=O)[nH]2)cc1` (configuration not stated), the EC50 was found to be 0.82 µM in assay [1], 0.28 µM in assay [2], 0.24 µM in assay [3] and 0.0002 µM in assay [5]. Further, the ID50 in assay [4] was more than 20 µM; in assay [6] it was 9.76 µM; in assay [7] it was more than 20 µM.
Consider `Cc1c(Cc2c(F)cccc2F)nc(SCC#Cc2ccc([N+](=O)[O-])cc2)[nH]c1=O`, for which the EC50 was more than 58.6 µM in assay [1], more than 58.6 µM in assay [2], more than 58.6 µM in assay [3] and 40.1 µM in assay [5]. For the same compound, the ID50 in assay [4] is more than 20 µM; in assay [6], 0.416 µM; in assay [7], more than 20 µM.
In the case of `CCc1c(Cc2c(Cl)cccc2Cl)nc(SCc2ccc([N+](=O)[O-])cc2)[nH]c1=O`, the EC50 is more than 55.6 µM in assay [1], more than 55.6 µM in assay [2], 1.58 µM in assay [3] and 0.0666 µM in assay [5]. For the same compound, the ID50 in assay [4] is more than 20 µM; in assay [6] it was 0.075 µM; in assay [7], more than 20 µM.
With `CCc1c(Cc2c(Cl)cccc2Cl)nc(SCCc2ccc(OC)cc2)[nH]c1=O`, the EC50 was 6.81 µM in assay [1], more than 11.1 µM in assay [2], 3.85 µM in assay [3] and 0.0013 µM in assay [5]. The figures for the ID50 in assay [4], in assay [6] and in assay [7] were more than 20 µM, 0.07 µM and more than 20 µM, respectively.
For `COc1ccc(CSc2nc(Cc3ccc(C#N)cc3)c(C)c(=O)[nH]2)cc1`, the concentration giving a half-maximal response (EC50) in assay [1] was more than 66.3 µM; in assay [2], more than 66.3 µM; in assay [3], more than 66.3 µM; in assay [5] it was 20.3 µM. In addition, the ID50 in assay [4], in assay [6] and in assay [7] was more than 20 µM in each case.

These data come from ChEMBL document CHEMBL1138362, “Dihydro-alkylthio-benzyl-oxopyrimidines as inhibitors of reverse transcriptase: synthesis and rationalization of the biological data on both wild-type enzyme and relevant clinical mutants” (J Med Chem, 2007).
